Reference: ChEMBL document CHEMBL4229376, “Optimization of the pharmacokinetic properties of potent anti-trypanosomal triazine derivatives” (Eur J Med Chem, 2018)
Active and inactive are the calls of the source. The rule behind the calls is not given here.

Tests used:
[1] = Cmax in Swiss mouse infected with Trypanosoma brucei brucei Squib 427 at 25 mg/kg, po administered as single dose after 24 hrs by UPLC/MS/ESI analysis; format: ADME, organism-based; parameters: dose 25 mg/kg, route oral; conditions: in vivo
[2] = tested on: Trypanosoma brucei brucei; assay: Antitrypanosomal activity against Trypanosoma brucei brucei Squib 427 infected in Swiss mouse assessed as mouse survival at 25 mg/kg, po bid for 5 days and measured on day 14 post infection; format: functional, organism-based
Procedure, shortened: (§1)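 Acute T. b. brucei mouse infection model. Dosing was PO or IP at 10–50 mg/kg, once (SID) or twice (BID) daily for 5 days after infection, with 3 mice per group. […] Read-outs were mean survival time and survivors on day 14 post infection.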

[3] = Drug uptake in Swiss mouse blood at 25 mg/kg, po administered as single dose after 4 hrs by UPLC/MS/ESI analysis; format: ADME, organism-based; conditions: whole blood, read-out: Drug uptake
Procedure, shortened: (§2)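 Mice were given the compound orally as a single dose of either 25 or 50 mg/kg, one group per dose. Plasma concentrations were followed over time up to 24 h, and the pharmacokinetic parameters were derived from the concentration-time profile.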

[4] = tested on: Trypanosoma brucei brucei; assay: Antitrypanosomal activity against Trypanosoma brucei brucei Squib 427 infected in Swiss mouse assessed as mouse survival at 10 mg/kg, ip administered as single dose for 5 days and measured on day 14 post infection; format: functional, organism-based; procedure, shortened: as §1
[5] = tested on: Trypanosoma brucei brucei; assay: Antitrypanosomal activity against Trypanosoma brucei brucei Squib 427 infected in Swiss mouse assessed as mean survival days at 10 mg/kg, ip administered as single dose for 5 days; format: functional
Procedure, shortened: (§3)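 Acute mouse infection model with T. b. brucei. Dosing ran for 5 days after infection, orally or intraperitoneally, once or twice daily. Groups were 3 mice each, with vehicle-treated infected controls. The read-out was mean survival time in days, plus the number of survivors on day 14 post-infection.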

[6] = Drug uptake in Swiss mouse blood at 50 mg/kg, po administered as single dose after 1 hr by UPLC/MS/ESI analysis; format: ADME, organism-based; conditions: whole blood, read-out: Drug uptake; procedure, shortened: as §2
[7] = Drug metabolism in mouse liver microsomes assessed as UGT mediated compound […] by measuring parent compound remaining at 5 uM after 60 mins in presence of UDPGA by UPLC/MS/ESI analysis; format: ADME; conditions: 1 h
Procedure, shortened: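 Metabolic stability was run with mouse liver microsomal fraction (S9) and read as percent parent compound remaining over incubation time. Diclofenac served as the reference compound.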

[8] = Drug level in Swiss mouse blood infected with Trypanosoma brucei brucei Squib 427 at 50 mg/kg, po bid for 5 days measured after 4 hrs after last dose by UPLC/MS/ESI analysis; format: ADME, organism-based; conditions: whole blood, read-out: Drug uptake
[9] = Drug level in Swiss mouse blood infected with Trypanosoma brucei brucei Squib 427 at 50 mg/kg, po bid for 5 days measured after 1 hr after last dose by UPLC/MS/ESI analysis; format: ADME, organism-based; conditions: whole blood, read-out: Drug uptake
[10] = Drug metabolism in human liver microsomes assessed as UGT mediated compound […] by measuring parent compound remaining at 5 uM after 30 mins in presence of UDPGA by UPLC/MS/ESI analysis; format: ADME; conditions: read-out: Stability
[11] = Drug uptake in Swiss mouse blood at 25 mg/kg, po administered as single dose after 24 hrs by UPLC/MS/ESI analysis; format: ADME, organism-based; conditions: whole blood, read-out: Drug uptake; procedure, shortened: as §2
[12] = Drug metabolism in human liver microsomes assessed as CYP450 mediated compound […] by measuring parent compound remaining at 5 uM after 30 mins in presence of NADPH by UPLC/MS/ESI analysis; format: ADME; conditions: read-out: Stability
[13] = Tmax in Swiss mouse at 25 mg/kg, po administered as single dose after 24 hrs by UPLC/MS/ESI analysis; format: ADME, organism-based; conditions: in vivo; procedure, shortened: as §2
[14] = Drug uptake in Swiss mouse blood at 50 mg/kg, po administered as single dose after 0.5 hrs by UPLC/MS/ESI analysis; format: ADME, organism-based; conditions: whole blood, read-out: Drug uptake; procedure, shortened: as §2
[15] = tested on: Trypanosoma brucei brucei; assay: Antitrypanosomal activity against Trypanosoma brucei brucei Squib 427 infected in Swiss mouse assessed as mean survival days at 50 mg/kg, po administered as single dose for 5 days; format: functional; procedure, shortened: as §3
[16] = Drug uptake in Swiss mouse blood at 50 mg/kg, po administered as single dose after 4 hrs by UPLC/MS/ESI analysis; format: ADME, organism-based; conditions: whole blood, read-out: Drug uptake; procedure, shortened: as §2
Mus musculus = assay: Apparent volume of distribution in Swiss mouse infected with Trypanosoma brucei brucei Squib 427 at 50 mg/kg, po bid for 5 days after 24 hrs by UPLC/MS/ESI analysis; format: ADME, organism-based; conditions: in vivo
[17] = Drug uptake in Swiss mouse blood at 50 mg/kg, po administered as single dose after 2 hrs by UPLC/MS/ESI analysis; format: ADME, organism-based; conditions: whole blood, read-out: Drug uptake; procedure, shortened: as §2
[18] = tested on: Trypanosoma brucei brucei; assay: Antitrypanosomal activity against Trypanosoma brucei brucei Squib 427 infected in Swiss mouse assessed as mean survival days at 50 mg/kg, po bid for 5 days; format: functional; procedure, shortened: as §3
[19] = Half life in Swiss mouse at 25 mg/kg, po administered as single dose after 24 hrs by UPLC/MS/ESI analysis; format: ADME, organism-based; conditions: in vivo; procedure, shortened: as §2
[20] = Drug uptake in Swiss mouse blood at 25 mg/kg, po administered as single dose after 2 hrs by UPLC/MS/ESI analysis; format: ADME, organism-based; conditions: whole blood, read-out: Drug uptake; procedure, shortened: as §2
[21] = Drug metabolism in mouse liver microsomes assessed as CYP450 mediated compound […] by measuring parent compound remaining at 5 uM after 30 mins in presence of NADPH by UPLC/MS/ESI analysis; format: ADME; conditions: read-out: Stability
[22] = Protein binding in 10% FBS in Trypanosoma brucei culture medium assessed as drug recovery at 2 uM after 6 hrs by equilibrium dialysis and LC-MS analysis; format: ADME, cell-free, Bos taurus, Serum; conditions: cattle, read-out: Drug recovery
[23] = Protein binding in 10% FBS in Trypanosoma brucei culture medium assessed as drug recovery at 10 uM after 6 hrs by equilibrium dialysis and LC-MS analysis; format: ADME, cell-free, Bos taurus, Serum; conditions: cattle, read-out: Drug recovery
[24] = AUC (0 to >4 hrs) in Swiss mouse at 25 mg/kg, po administered as single dose by UPLC/MS/ESI analysis; format: ADME, organism-based; conditions: in vivo
Procedure, shortened: (§4)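 Mice in groups received one oral dose of 25 or 50 mg/kg. Plasma concentrations were followed over time up to 24 h, and PK parameters including T1/2 were derived from the concentration–time profile.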

[25] = Clearance in Swiss mouse at 25 mg/kg, po administered as single dose after 24 hrs by UPLC/MS/ESI analysis; format: ADME, organism-based; conditions: in vivo; procedure, shortened: as §4
[26] = Drug metabolism in mouse liver microsomes assessed as CYP450 mediated compound […] by measuring parent compound remaining at 5 uM after 60 mins in presence of NADPH by UPLC/MS/ESI analysis; format: ADME; conditions: read-out: Stability
[27] = Drug metabolism in human liver microsomes assessed as CYP450 mediated compound […] by measuring parent compound remaining at 5 uM after 15 mins in presence of NADPH by UPLC/MS/ESI analysis; format: ADME; conditions: read-out: Stability
[28] = Protein binding in mouse plasma at 10 uM after 6 hrs by equilibrium dialysis and LC-MS analysis; format: ADME, cell-free; conditions: read-out: PPB (converted)
[29] = Tmax in Swiss mouse infected with Trypanosoma brucei brucei Squib 427 at 50 mg/kg, po bid for 5 days after 24 hrs by UPLC/MS/ESI analysis; format: ADME, organism-based; conditions: in vivo
[30] = tested on: Trypanosoma brucei brucei; assay: Antitrypanosomal activity against Trypanosoma brucei brucei Squib 427 assessed as reduction in parasite growth at 7 to 14 times IC50 after 48 hrs resazurin dye-based fluorimetric analysis; format: functional, organism-based
Procedure, shortened: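 In vitro time course of T. b. brucei growth in the presence of compound, with parasite growth expressed as % of control.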

[31] = Protein binding in mouse plasma at 2 uM after 6 hrs by equilibrium dialysis and LC-MS analysis; format: ADME, cell-free; conditions: read-out: PPB (converted)

## Nc1nc(Nc2ccc(F)cc2)nc(Oc2ccc(F)cc2)n1
[1]
  Cmax: 2690 ng/mL
[2]
  Activity: inactive
[3]
  concentration at 4 h: 929 ng/mL
[4]
  Activity: inactive
[5]
  MST: 7 days
[6]
  concentration at 1 h: 1730 ng/mL
[7]
  Stability: 101%
[8]
  concentration at 4 h: 800 ng/mL
[9]
  concentration at 1 h: 3800 ng/mL
[10]
  remaining at 0.5 h, 5 µM: 97%
[11]
  concentration at 24 h: 50 ng/mL
[12]
  remaining at 0.5 h, 5 µM: 85%
[13]
  Tmax: 2.3 h
[14]
  concentration at 0.5 h: 1780 ng/mL
[15]
  MST: 7 days
[16]
  concentration at 4 h: 2030 ng/mL
Mus musculus
  Vz: 10.9 L
[17]
  concentration at 2 h: 1630 ng/mL
[18]
  MST: 5.7 days
[19]
  half-life: 4.14 h
[20]
  concentration at 2 h: 1320 ng/mL
[21]
  remaining at 0.5 h, 5 µM: 80%
[22]
  recovery at 6 h, 2 µM: 96.1%
[23]
  recovery at 6 h, 10 µM: 71.1%
[24]
  AUC at 4 h: 13800 ng·h/mL
[25]
  CL/F: 70.1 mL/min
[26]
  remaining at 1 h, 5 µM: 74%
[27]
  remaining at 0.25 h, 5 µM: 93%
[28]
  fraction unbound at 6 h, 10 µM: 0.023
[29]
  Tmax: 1.3 h
[30]
  Activity: inactive
[31]
  fraction unbound at 6 h, 2 µM: 0.04
